Laboratory results published in ChEMBL document CHEMBL5346868 (Eur J Med Chem, 2023).

Tests used:
[1] = test system: Enterovirus A71; assay: Antiviral activity against human Enterovirus 71 BrCr infected in human RD cells assessed as reduction of virus induced cytopathic effect incubated for 3 days by MTS assay; format: functional, organism-based; details: Enterovirus A, 72 h
In short: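 Confluent RD cells (EMEM, 10% heat-inactivated FBS) are infected with ~100 CCID50 of EV71 BrCr and treated with a compound dilution series. After 3 days at 37 °C, 5% CO2, residual viability is measured by MTS. EC50 is the concentration giving 50% antiviral effect, from at least 2–3 independent experiments.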

[2] = Cytotoxicity against human RD cells by MTS assay; format: toxicity, cell-based
In short: (§1)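 Treated, uninfected RD or HeLa cells are run alongside the matching enterovirus CPE assays, with viability read by MTS. CC50 is the concentration giving a 50% adverse effect on host cells.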

[3] = Selectivity index, ratio of CC50 for human RD cells to EC50 for antiviral activity against human Enterovirus 71; format: toxicity; details: read-out: Ratio CC50/EC50
In short: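 SI is calculated as CC50 on uninfected RD cells divided by EC50 in the 3-day EV71 BrCr CPE-reduction MTS assay.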

[4] = test system: SARS-CoV-2; assay: Antiviral activity against SARS-CoV-2 BetaCoV/Belgium/GHB-03021/2020 infected in african green monkey Vero cells assessed as decline in virus induced cytopathogenicity measured after 4 days by argon laser scanning microscopic analysis; format: functional, organism-based; details: Severe acute respiratory syndrome coronavirus 2, BetaCoV/Belgium/GHB-03021/2020, Vero, 96 h
[5] = test system: Zika virus; assay: Antiviral activity against ZIKV MR766 infected in african green monkey Vero E6 cells assessed as decline in virus induced cytopathogenicity measured after 5 days by MTS based microscopic analysis; format: functional, organism-based; details: MR766, Vero C1008, 120 h
In short: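 Vero E6 cells (10^4/well) are seeded in MEM with 2% FCS and left to adhere overnight. Cells are then infected with ZIKV MR766 (passaged in C6/36 cells) and given 2-fold serial compound dilutions. After 5 days, CPE is scored by MTS and by microscopy of fixed, stained cells. EC50 is the 50% antiviral effect.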

[6] = Cytotoxicity against african green monkey Vero E6 cells by MTS assay; format: toxicity, cell-based, Vero C1008; details: chlorocebus sabaeus
In short: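 Cytotoxicity is measured on treated, uninfected Vero E6 cells in parallel with the antiviral assays, using a standard MTS assay. CC50 is the concentration causing a 50% adverse effect on host cells.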

[7] = test system: Coxsackievirus B3; assay: Antiviral activity against Coxsackievirus B3 infected in african green monkey Vero cells assessed as reduction of virus induced cytopathic effect incubated for 3 days by MTS assay; format: functional, organism-based; details: Enterovirus B, 72 h
In short: (§2)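 Same setup as the EV71 assay: confluent monolayers (Vero A for CVB3; HeLa for CVA21, EV68, HRV-A02, HRV-B14) are infected with virus and treated with a compound dilution series. Incubation is 3 days at 37 °C, 5% CO2, and residual viability is read by MTS. EC50 is the 50% effective concentration, mean of at least 2 independent experiments.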

[8] = Cytotoxicity against african green monkey Vero cells by MTS assay; format: toxicity, cell-based; details: chlorocebus sabaeus
[9] = test system: Coxsackievirus A21; assay: Antiviral activity against Coxsackievirus 21 infected in human HeLa cells assessed as reduction of virus induced cytopathic effect incubated for 3 days by MTS assay; format: functional, organism-based; details: Enterovirus C, 72 h
In short: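 HeLa cells infected with coxsackievirus A21 (~100 CCID50) and treated with a compound dilution series, as in the EV71 set-up. Incubation was 3 days at 37 °C, 5% CO2, with residual viability quantified by MTS. EC50 is the concentration giving 50% antiviral effect. Values are means of ≥2 independent experiments.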

[10] = test system: enterovirus D68; assay: Antiviral activity against Human enterovirus 68 infected in human HeLa cells assessed as reduction of virus induced cytopathic effect incubated for 3 days by MTS assay; format: functional, organism-based; details: Enterovirus D, 72 h; in short: as §2
[11] = test system: rhinovirus A2; assay: Antiviral activity against Human rhinovirus 2 infected in human HeLa cells assessed as reduction of virus induced cytopathic effect incubated for 3 days by MTS assay; format: functional, organism-based; details: Rhinovirus A, 72 h; in short: as §2
[12] = test system: rhinovirus B14; assay: Antiviral activity against Human rhinovirus 14 infected in human HeLa cells assessed as reduction of virus induced cytopathic effect incubated for 3 days by MTS assay; format: functional, organism-based; details: Rhinovirus B, 72 h; in short: as §2
[13] = Cytotoxicity against human HeLa cells by MTS assay; format: toxicity, cell-based; in short: as §1
[14] = biological target: METTL3/METTL14 (Homo sapiens, UniProt Q86U44); assay: Inhibition of human recombinant full length METTL3/human N-terminal FLAG-tagged METTL14 expressed in SF9 cells assessed as methyltransferase residual activity using ssRNA 5'-rUrArC rArCrU rCrGrA rUrCrU rGrGrA rCrUrA rArArG rCrUrG rCrUrC -3' as substrate incubated for 20 mins followed by H-SAM addition measured after 2 hrs by radio isotope reaction system analysis
Chain of METTL3/METTL14 (Q86U44 whole entry): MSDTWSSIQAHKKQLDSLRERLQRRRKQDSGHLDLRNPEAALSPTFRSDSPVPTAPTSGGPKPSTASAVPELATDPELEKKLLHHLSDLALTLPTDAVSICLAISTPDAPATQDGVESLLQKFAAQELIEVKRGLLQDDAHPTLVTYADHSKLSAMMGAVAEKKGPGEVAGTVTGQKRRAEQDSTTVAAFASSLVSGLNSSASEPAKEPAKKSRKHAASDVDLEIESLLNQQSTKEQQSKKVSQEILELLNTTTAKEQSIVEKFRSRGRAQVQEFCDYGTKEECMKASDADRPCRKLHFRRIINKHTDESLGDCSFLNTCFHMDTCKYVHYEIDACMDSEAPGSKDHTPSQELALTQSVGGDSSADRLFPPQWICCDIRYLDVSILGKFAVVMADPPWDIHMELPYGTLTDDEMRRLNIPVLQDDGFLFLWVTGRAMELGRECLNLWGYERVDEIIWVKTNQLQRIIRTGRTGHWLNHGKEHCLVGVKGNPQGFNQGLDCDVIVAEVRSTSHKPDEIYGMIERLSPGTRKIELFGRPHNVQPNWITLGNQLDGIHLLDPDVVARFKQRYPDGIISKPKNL
Chain of METTL3/METTL14 (Q9HCE5 whole entry, further chain): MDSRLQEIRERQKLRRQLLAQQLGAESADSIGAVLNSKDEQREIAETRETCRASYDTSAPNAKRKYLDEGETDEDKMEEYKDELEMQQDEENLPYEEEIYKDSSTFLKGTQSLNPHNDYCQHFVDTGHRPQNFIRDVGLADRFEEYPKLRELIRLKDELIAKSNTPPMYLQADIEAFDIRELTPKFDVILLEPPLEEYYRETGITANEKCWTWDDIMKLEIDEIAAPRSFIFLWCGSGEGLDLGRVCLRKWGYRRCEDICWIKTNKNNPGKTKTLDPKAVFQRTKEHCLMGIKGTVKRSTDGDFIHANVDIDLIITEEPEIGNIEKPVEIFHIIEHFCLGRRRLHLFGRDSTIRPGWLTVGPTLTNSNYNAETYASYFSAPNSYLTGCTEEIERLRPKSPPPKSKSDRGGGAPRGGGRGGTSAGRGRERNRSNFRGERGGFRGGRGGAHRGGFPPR
In short: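 Compound is pre-incubated for 20 min at room temperature, then 1 μM [3H-methyl]SAM is added for 2 h at room temperature. Activity is reported as % remaining, screened at 100 μM, with IC50 from curve fits.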

Compound: CSC[C@H]1O[C@@H](n2cnc3c(NCc4cccc(S(F)(F)(F)(F)F)c4)ncnc32)[C@H](O)[C@@H]1O
- EC50 [1]: 1.85 µM
- CC50 [2]: 23.5 µM
- selectivity ratio [3]: 12.7
- EC50 [4]: > 100 µM
- EC50 [5]: > 100 µM
- CC50 [6]: 46.4 µM

Compound: OC[C@H]1O[C@@H](n2cnc3c(NCc4cccc(Cl)c4)ncnc32)[C@H](O)[C@@H]1O
- EC50 [1]: 0.106 µM
- CC50 [2]: 42.7 µM
- selectivity ratio [3]: 403
- EC50 [4]: > 100 µM
- EC50 [5]: > 100 µM
- CC50 [6]: > 100 µM

Compound: CCOC(=O)/C=C/[C@H](C[C@@H]1CCNC1=O)NC(=O)[C@@H](CC(=O)[C@@H](NC(=O)c1cc(C)on1)C(C)C)Cc1ccc(F)cc1
- CC50 [2]: > 1 µM
- selectivity ratio [3]: > 111

Compound: CSC[C@H]1O[C@@H](n2cnc3c(NCc4cccc(C)c4)ncnc32)[C@H](O)[C@@H]1O
- EC50 [1]: 0.898 µM
- CC50 [2]: > 75 µM
- selectivity ratio [3]: > 83.5
- EC50 [4]: > 100 µM
- EC50 [5]: > 100 µM
- CC50 [6]: > 100 µM
- EC50 [7]: > 100 µM
- CC50 [8]: > 50 µM
- EC50 [9]: > 100 µM
- EC50 [10]: > 100 µM
- EC50 [11]: > 100 µM
- EC50 [12]: > 100 µM
- CC50 [13]: > 100 µM

Compound: OC[C@H]1O[C@@H](n2cnc3c(NCc4ccccc4Cl)ncnc32)[C@H](O)[C@@H]1O
- EC50 [1]: 0.117 µM
- CC50 [2]: 28.2 µM
- selectivity ratio [3]: 241
- EC50 [4]: > 100 µM
- EC50 [5]: > 100 µM
- CC50 [6]: > 100 µM

Compound: CSC[C@H]1O[C@@H](n2cnc3c(N4CCc5ccccc54)ncnc32)[C@H](O)[C@@H]1O
- EC50 [1]: 19 µM
- CC50 [2]: 64.9 µM
- selectivity ratio [3]: 3.4
- EC50 [4]: > 100 µM
- EC50 [5]: > 100 µM
- CC50 [6]: > 100 µM

Compound: Cc1cccc(CNc2ncnc3c2ncn3[C@@H]2O[C@H](CO)[C@@H](O)[C@H]2O)c1
- EC50 [1]: 0.094 µM
- CC50 [2]: > 100 µM
- selectivity ratio [3]: > 1060
- EC50 [4]: > 100 µM
- EC50 [5]: > 100 µM
- CC50 [6]: > 100 µM
- EC50 [7]: > 100 µM
- CC50 [8]: > 100 µM
- EC50 [9]: 36.4 µM
- EC50 [10]: 8.9 µM
- EC50 [11]: > 100 µM
- EC50 [12]: > 100 µM
- CC50 [13]: > 100 µM

Compound: C[C@@]1(O)[C@H](O)[C@@H](CO)O[C@H]1n1ccc2c(N)ncnc21 [BETA-2'-C-METHYL-7-DEAZA-ADENOSINE]
- EC50 [5]: 20 µM
- CC50 [6]: > 300 µM

Compound: CSC[C@H]1O[C@@H](n2cnc3c(NCc4cccc(Cl)c4)ncnc32)[C@H](O)[C@@H]1O
- EC50 [1]: 0.53 µM
- CC50 [2]: > 20 µM
- selectivity ratio [3]: > 37.7
- EC50 [4]: > 100 µM
- EC50 [5]: > 100 µM
- CC50 [6]: > 100 µM
- IC50 [14]: 184 µM

Compound: OC[C@H]1O[C@@H](n2cnc3c(N4CCc5ccccc54)ncnc32)[C@H](O)[C@@H]1O
- EC50 [1]: > 100 µM
- CC50 [2]: > 100 µM
- EC50 [4]: > 100 µM
- EC50 [5]: > 100 µM
- CC50 [6]: > 100 µM

Compound: CSC[C@H]1O[C@@H](n2ccc3c(NCc4cccc(Cl)c4)ncnc32)[C@H](O)[C@@H]1O
- EC50 [1]: > 75 µM
- CC50 [2]: > 100 µM
- EC50 [4]: > 100 µM
- EC50 [5]: > 100 µM
- CC50 [6]: > 100 µM

Compound: CSC[C@H]1O[C@@H](n2cnc3c(NCc4cccc(C(F)(F)F)c4)ncnc32)[C@H](O)[C@@H]1O
- EC50 [1]: > 20 µM
- CC50 [2]: > 100 µM
- EC50 [4]: > 100 µM
- EC50 [5]: > 100 µM
- CC50 [6]: > 100 µM

Compound: CC(Nc1ncnc2c1ncn2[C@@H]1O[C@H](CO)[C@@H](O)[C@H]1O)c1cccc(Cl)c1 (some centres undefined)
- EC50 [1]: 1.07 µM
- CC50 [2]: > 100 µM
- selectivity ratio [3]: > 93.5
- EC50 [4]: > 100 µM
- EC50 [5]: > 100 µM
- CC50 [6]: > 100 µM
- EC50 [7]: > 100 µM
- CC50 [8]: > 100 µM
- EC50 [9]: > 100 µM
- EC50 [10]: > 100 µM
- EC50 [11]: > 100 µM
- EC50 [12]: > 100 µM
- CC50 [13]: > 100 µM
